In the library only some 10% were active in any assay of this set; here they are far more common.
PMI act satM6P – human PMI activators, high substrate, primary screen, biochemical, fluorescence intensity, near-saturating mannose 6-phosphate; Mannose-6-phosphate isomerase (Homo sapiens), P34949; coupled PMI enzyme assay, resazurin fluorescence, 20 min; stronger effect = higher value; 1 = untreated enzyme, 0 = substrate-free blank; activation factor at 20 µM; hit rate 0.34% among 190,000; AID 1216, 2008;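 active = activation factor of 2 or more at 20 µM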
Target sequence (P34949 whole entry, looked up): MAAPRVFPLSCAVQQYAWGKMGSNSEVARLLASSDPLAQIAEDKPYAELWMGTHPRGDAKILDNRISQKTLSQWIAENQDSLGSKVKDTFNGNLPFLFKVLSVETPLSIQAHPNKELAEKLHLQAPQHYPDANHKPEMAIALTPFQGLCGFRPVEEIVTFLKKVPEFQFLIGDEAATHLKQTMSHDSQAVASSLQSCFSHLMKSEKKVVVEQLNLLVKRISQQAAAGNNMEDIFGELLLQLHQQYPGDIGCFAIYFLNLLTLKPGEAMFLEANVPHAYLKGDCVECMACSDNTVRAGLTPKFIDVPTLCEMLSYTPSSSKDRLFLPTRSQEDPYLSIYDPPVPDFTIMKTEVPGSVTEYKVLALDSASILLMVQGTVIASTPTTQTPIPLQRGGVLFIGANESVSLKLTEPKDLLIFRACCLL
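Technique: Diaphorase-driven resazurin-to-resorufin fluorescence, excitation 544, emission 590 nm | Assay system: Human PMI in coupled enzyme assay | Times: Enzyme reaction with compound 20 min at room temperature | Medium: HEPES-buffered pH 7.4 with magnesium and detergent | Reagent: Mannose-6-phosphate 1.0 mM (near-saturating) plus 0.22 mM NADP+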
WT yeast gro inh – growth inhibition of WT strain, primary screen, mitochondrial fusion inhibitor project, WT and mutant strains, chemical genetic; inhibition, % at 10 µM; mitochondrial fusion phenotypic screen; AID 1362, 2008; hit rate 2.1% among 190,000; in the data active = inhibition above about 58%; tested in S. cerevisiae
L major viab – Leishmania major promastigote growth inhibition, primary screen. Leishmania major promastigotes, resazurin fluorescence viability. inhibition, % at 10 µM. hit rate 9% among 200,000; in the data active = inhibition above about 50%;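 note: promastigotes grown with compound for 44 hours at 28 °C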
Diaph act CS – compounds boosting diaphorase resazurin reduction – biochemical, uHTS, resorufin fluorescence, counter-screen for diaphorase-coupled primary assays, primary screen; Diaphorase/resazurin coupled assay, 16 min; stronger effect = higher value; 1 = vehicle wells, 0 = NADH-free wells; activation factor at 20 µM; hit rate 0.005% among 190,000; AID 1229, 2008;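 active = diaphorase activity raised at least twofold by the compound at 20 µM; inactive = activation factor below 2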
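Test system: Clostridium kluyveri diaphorase, purified enzyme. Buffer or medium: 50 mM HEPES pH 7.4 buffer plus MgCl2 and Tween 20. Also added: 0.114 mM NADH and 0.1 mM resazurin, final amounts. Dosing: compound 20 µM once, DMSO 1%. Schedule: 16 min enzyme reaction, ambient temperature. Detection: fluorescence of resorufin, 544 nm excitation, 590 nm emission.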
PMI activator – activators of human PMI, primary screen, biochemical, fluorescence intensity, near-Km mannose 6-phosphate; Mannose-6-phosphate isomerase (Homo sapiens), P34949; purified human PMI, coupled resazurin fluorescence, 20 min; stronger effect = higher value; 1 = vehicle control, 0 substrate-free wells; activation factor at 20 µM; hit rate 0.005% among 190,000;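 active = activation factor of 2 or more at 20 µM, relative to plate controls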
An asterisk follows results filed as active; . = no result shown.

SMILES	PMI act satM6P	WT yeast gro inh	L major viab	Diaph act CS	PMI activator
Cc1ccc(-c2cc(C(=O)NCC3CCCO3)no2)cc1 (centres undefined)	0.9	-7.4	13.4	0.8	0.8
CC1CCN(CCCNC(=O)c2ccc(CSCc3cccc(Cl)c3)o2)CC1	1.1	-1.4	100.1*	1	1.1
O=C(Nc1ccc(OCC(=O)N2CCC(Cc3ccccc3)CC2)cc1)c1ccco1	1	4.5	50.9*	1	1
O/N=C/c1cc(Br)cc(Br)c1OCc1ccccc1	0.8	60.0*	-2.3	0.7	0.8
Cc1ccc(S(=O)(=O)N2CC=C(c3ccc(F)cc3)CC2)cc1	0.9	5.1	0.0	0.9	0.8
CCCCN1CNC(=S)N(c2ccccc2OCC)C1	1	-14.2	-7.7	0.9	1
CC1(C)CNc2cc([N+](=O)[O-])ccc2S1	1	-4.0	11.0	0.9	1
CCN1CCN(C(c2cccs2)C(C)NS(=O)(=O)c2ccc(C)cc2)CC1 (centres undefined)	1	6.5	-7.5	1	1
CCC(CC)C(=O)N=C1SC2CS(=O)(=O)CC2N1CCc1ccc(OC)cc1 (centres undefined)	1.1	7.5	1.4	1.1	1.1
COc1ccc(-c2cc(C(=O)NNC(=S)NC(=O)c3c(-c4ccccc4)noc3C)[nH]n2)cc1	1.1	-2.4	63.2*	0.7	1
COc1ccc(F)cc1C(=O)C1CCCN(C(=O)c2cccc(N(C)C)c2)C1 (centres undefined)	1	15.0	0.7	0.8	0.9
Cc1cccc2cc(C(c3nnnn3Cc3ccccc3)N3CCN(C)CC3)c(=O)[nH]c12 (centres undefined)	1	-16.4	-9.7	0.9	1.1
CC(=O)NCCOc1nc(N2CCCCC2)nc(N2CCCCC2)n1	1.1	-13.6	95.8*	0.9	1
Cc1cccc2c1N(CCCOc1ccc(C(C)(C)C)cc1)C(=O)C2=O	0.9	97.1*	-1.1	0.7	0.8
CC(C)N1CCc2c(sc(NC(=O)c3cc4cc([N+](=O)[O-])ccc4s3)c2C(N)=O)C1	1.1	-11.4	100.4*	0.3	1.1
O=C(Nc1ccccc1)c1nnsc1S(=O)c1ccc(Cl)cc1 (centres undefined)	1.1	6.3	29.0	0.8	0.9
CCOC(=O)C1(Cc2ccccc2C(F)(F)F)CCN(C(C)CSC)CC1 (centres undefined)	1.1	-5.8	75.6*	1	1
CC(C)N1C/C(=C/c2ccsc2)C(=O)/C(=C/c2ccsc2)C1	1.2	-6.6	100.5*	0.9	1
CN1CCN(Cc2nc3ccccc3c(=O)n2Cc2nc(-c3ccc4ccccc4c3)cs2)CC1	0.9	80.7*	100.3*	0.8	0.8
O=[N+]([O-])c1ccc(Nc2ccc(F)cc2)nc1	1	18.0	0.8	1	0.9
COc1cccc(-c2nn[nH]n2)c1O	0.9	-16.3	-5.8	0.6	0.8
Cc1c(C(=O)NCCCN2CCOCC2)oc2ccc(S(=O)(=O)N3CCOCC3)cc12	1	-3.6	1.0	0.9	1
Cc1ccc(S(=O)(=O)N(C)c2c(C)ccc(S(=O)(=O)N3CCN(C)CC3)c2C)cc1	0.9	2.8	3.9	0.9	0.8
CSC1=N/C(=C\c2c(F)cccc2Cl)C(=O)S1	0.9	-4.0	27.9	1	1
Cc1cc(C)nc(NC(=O)CSc2ncccn2)n1	1	-0.1	-6.8	0.9	1
SMILES	PMI act satM6P	WT yeast gro inh	L major viab	Diaph act CS	PMI activator
COc1ccccc1Cn1c(-c2ccccc2OC)nc2ccccc21	1.1	72.1*	98.4*	1.1	1.1
O=C(Nc1nc(-c2cccs2)c(C(=O)C(F)(F)F)s1)c1ccccc1	0.9	60.0*	7.4	0.8	0.9
C=CCn1c(COc2ccc(Cl)cc2)nnc1SCC(=O)N/N=C/c1cccc(O)c1	0.9	-5.0	-2.1	0.9	1
COC(=O)c1[nH]c2cccc(OC)c2c1NC(=O)CCN1CCN(c2cccc(Cl)c2)CC1	1	7.6	100.3*	0.8	1
S=c1[nH]c(-c2ccc(Cl)cc2)cs1	1.8	65.4*	66.7*	0.8	1.5
Cc1ccc(S(=O)(=O)c2c(N)n(-c3ccccc3)c3nc4ccccc4nc23)cc1	1	-21.2	32.1	0.8	0.9
CN(C)CCC(=O)c1cccc(Br)c1	0.8	1.4	52.5*	1	0.8
COc1c(C)cc(Br)cc1C(=O)Nc1ccc(Cc2ccncc2)cc1	0.9	43.7	96.5*	0.9	1
CC(=O)c1sc(NC(=O)CCCOc2ccc(Cl)cc2)nc1C	1	-10.6	-6.4	1.1	0.9
Cc1ccc(NC(=O)C2CC(=O)n3ncnc3N2)cc1C (centres undefined)	0.9	22.1	-5.8	0.8	1
CC1=CC2=NC(=O)/C(=C\c3ccc(-c4cccc(Cl)c4)o3)C(=N)N2O1	0.9	20.8	58.1*	0.8	0.8
CN(C)c1ccc(/C=C/C(=O)c2ccccc2O)cc1	0.8	-6.3	-5.6	0.8	0.9
CCOC(=O)C1=C(C(F)(F)F)Nc2ncnn2C1c1ccc(OC)cc1OC (centres undefined)	1.1	-14.2	-5.1	0.9	1.1
Cc1cc(OCCOCCNC(C)C)cc(C)c1Cl	1	.	98.0*	0.9	0.9
CN1/C(=C\C(=O)c2cccc(S(=O)(=O)N3CCCCC3)c2)C(C)(C)c2ccccc21	0.9	-13.0	98.9*	0.9	0.9
CCN1C(=O)/C(=C2/Sc3ccccc3N2CC)S/C1=N\c1ncn[nH]1	.	4.8	35.8	.	.
Cc1c(NS(=O)(=O)c2ccc(NCCN3CCOCC3)c([N+](=O)[O-])c2)c(=O)n(-c2ccccc2)n1C	1	7.2	3.1	1	1.1
O=C1CC(C(=O)Nc2ccc(Cl)cc2[N+](=O)[O-])C2(CCCCC2)O1 (centres undefined)	1	-1.5	2.9	0.8	1
O=C(NCC1(c2ccccc2)CCCC1)c1ccccc1Br	1	-7.6	55.0*	0.8	1
Cc1ccc(C(=O)CCC(=O)Nc2cccc(C(F)(F)F)c2)cc1	1	11.0	-5.8	0.9	1
N#CCCN/N=C(\Cc1nc2ccccc2[nH]1)c1ccccc1	1	-5.9	2.9	0.8	1
O=C(N/N=C/c1sc(N2CCCCC2)nc1-c1cccs1)C1CC1	0.9	-7.0	68.8*	0.9	1.1
C(=N\Nc1nc(Nc2ccccc2)nc(Nc2ccccc2)n1)/c1ccncc1	0.9	-20.1	-2.6	0.9	0.9
Cn1c(=O)oc2cc(S(=O)(=O)NC3CCN(Cc4ccccc4)CC3)ccc21	0.7	5.6	50.1*	0.9	0.9
CCOC(=O)C1(Cc2ccccc2C(F)(F)F)CCN(C2CCSC2)CC1 (centres undefined)	0.9	8.2	52.0*	0.8	0.9

Screens as filed in PubChem BioAssay.
